ChEMBL document CHEMBL1146223, “Synthesis, monoamine transporter binding, properties, and functional monoamine uptake activity of 3beta-[4-methylphenyl and 4-chlorophenyl]-2 beta-[5-(substituted phenyl)thiazol-2-yl]tropanes” (J Med Chem, 2007)

Legend:
[1] = biological target: Sodium-dependent dopamine transporter (Rattus norvegicus, UniProt P23977); assay: Displacement of [3H]WIN-35428 from DAT in Sprague-Dawley rat brain; format: tissue-based
How it was run: (§1)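 Male Sprague-Dawley rats (200-250 g); striata, midbrain or frontal cortex tissue used for competition binding. Final radioligand concentrations were 0.5 nM for DAT, 0.2 nM [³H]paroxetine for SERT and 0.5 nM [³H]nisoxetine for NET.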

[2] = biological target: T1, Sodium-dependent serotonin transporter (Homo sapiens, UniProt P31645); assay: Displacement of [125I]RTI-55 from human SERT expressed in HEK cells after 90 mins; format: cell-based, HEK293
How it was run: (§2)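 Competition binding on human DAT or SERT stably expressed in HEK293 cells, using the nonselective radioligand [¹²⁵I]RTI-55.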

[3] = biological target: T1, Sodium-dependent serotonin transporter; assay: Inhibition of human SERT in HEK cells assessed as [3H]serotonin reuptake; format: functional, cell-based, HEK293
How it was run: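 Human SERT stably expressed in HEK293 cells; the compound's block of radiolabelled serotonin reuptake was measured in these cells.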

[4] = biological target: Sodium-dependent dopamine transporter (Homo sapiens, UniProt Q01959); assay: Displacement of [125I]RTI-55 from human DAT expressed in HEK cells after 90 mins; format: cell-based, HEK293; how it was run: as §2
[5] = biological target: Norepinephrine transporter (Rattus norvegicus, UniProt Q9WTR4); assay: Displacement of [3H]nisoxetine from NET in Sprague-Dawley rat brain; format: tissue-based; how it was run: as §1
[6] = biological target: Sodium-dependent serotonin transporter (Rattus norvegicus, UniProt P31652); assay: Displacement of [3H]paroxetine from SERT in Sprague-Dawley rat brain; format: tissue-based; how it was run: as §1
[7] = biological target: T2, Sodium-dependent noradrenaline transporter (Homo sapiens, UniProt P23975); assay: Displacement of [125I]RTI-55 from human NET expressed in HEK cells after 90 mins; format: cell-based, HEK293
[8] = biological target: T2, Sodium-dependent noradrenaline transporter; assay: Inhibition of human NET in HEK cells assessed as [3H]norepinephrine reuptake; format: functional, cell-based, HEK293

Norepinephrine transporter, sequence (Q9WTR4 whole entry): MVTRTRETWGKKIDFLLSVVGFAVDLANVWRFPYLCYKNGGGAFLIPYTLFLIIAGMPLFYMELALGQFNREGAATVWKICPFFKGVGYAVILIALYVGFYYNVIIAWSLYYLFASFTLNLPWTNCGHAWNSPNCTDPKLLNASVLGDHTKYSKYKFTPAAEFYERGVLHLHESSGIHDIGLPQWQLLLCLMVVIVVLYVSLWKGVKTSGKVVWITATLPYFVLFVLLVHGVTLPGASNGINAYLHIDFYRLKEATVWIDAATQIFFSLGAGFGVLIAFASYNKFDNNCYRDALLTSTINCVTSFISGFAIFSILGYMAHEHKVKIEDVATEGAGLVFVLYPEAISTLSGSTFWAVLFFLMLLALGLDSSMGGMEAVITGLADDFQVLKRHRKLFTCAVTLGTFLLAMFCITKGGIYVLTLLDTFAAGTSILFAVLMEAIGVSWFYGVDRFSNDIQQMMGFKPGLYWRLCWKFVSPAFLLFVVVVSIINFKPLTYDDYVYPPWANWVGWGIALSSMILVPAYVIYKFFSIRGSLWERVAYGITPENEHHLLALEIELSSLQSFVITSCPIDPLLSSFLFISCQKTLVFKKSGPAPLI
T2 sequence (P23975 whole entry): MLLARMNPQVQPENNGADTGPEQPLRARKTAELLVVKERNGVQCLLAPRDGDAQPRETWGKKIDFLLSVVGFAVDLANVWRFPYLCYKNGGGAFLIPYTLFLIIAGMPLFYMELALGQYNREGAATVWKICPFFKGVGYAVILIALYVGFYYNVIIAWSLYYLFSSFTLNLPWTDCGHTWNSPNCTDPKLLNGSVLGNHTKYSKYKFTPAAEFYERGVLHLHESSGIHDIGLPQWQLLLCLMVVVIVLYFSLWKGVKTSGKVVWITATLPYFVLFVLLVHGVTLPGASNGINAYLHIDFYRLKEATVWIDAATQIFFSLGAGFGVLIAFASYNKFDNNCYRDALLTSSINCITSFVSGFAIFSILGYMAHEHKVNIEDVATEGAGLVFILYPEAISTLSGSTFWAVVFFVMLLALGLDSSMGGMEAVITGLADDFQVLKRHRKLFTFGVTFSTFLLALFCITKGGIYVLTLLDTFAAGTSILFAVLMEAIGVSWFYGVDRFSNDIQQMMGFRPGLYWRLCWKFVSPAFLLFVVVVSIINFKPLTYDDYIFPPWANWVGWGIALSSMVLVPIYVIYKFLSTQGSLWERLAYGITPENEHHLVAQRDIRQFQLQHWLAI
Sodium-dependent dopamine transporter (Rattus norvegicus, UniProt P23977), sequence (P23977 whole entry): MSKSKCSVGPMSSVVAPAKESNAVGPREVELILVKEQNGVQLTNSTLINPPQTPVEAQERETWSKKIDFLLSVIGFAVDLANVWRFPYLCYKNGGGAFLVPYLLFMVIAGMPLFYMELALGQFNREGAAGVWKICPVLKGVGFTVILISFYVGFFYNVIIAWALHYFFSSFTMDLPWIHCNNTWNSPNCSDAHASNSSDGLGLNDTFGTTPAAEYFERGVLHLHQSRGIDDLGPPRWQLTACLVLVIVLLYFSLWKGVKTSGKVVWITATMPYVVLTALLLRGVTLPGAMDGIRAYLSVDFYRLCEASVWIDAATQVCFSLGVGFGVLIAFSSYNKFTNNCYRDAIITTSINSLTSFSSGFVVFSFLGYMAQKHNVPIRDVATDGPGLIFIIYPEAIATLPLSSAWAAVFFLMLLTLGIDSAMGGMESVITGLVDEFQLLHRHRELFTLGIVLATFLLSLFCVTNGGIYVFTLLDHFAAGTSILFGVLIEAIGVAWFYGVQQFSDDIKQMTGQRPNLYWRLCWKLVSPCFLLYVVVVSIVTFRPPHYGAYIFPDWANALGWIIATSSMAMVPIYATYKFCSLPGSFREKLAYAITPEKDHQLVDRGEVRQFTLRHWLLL
Sodium-dependent serotonin transporter (Rattus norvegicus, UniProt P31652), sequence (P31652 whole entry): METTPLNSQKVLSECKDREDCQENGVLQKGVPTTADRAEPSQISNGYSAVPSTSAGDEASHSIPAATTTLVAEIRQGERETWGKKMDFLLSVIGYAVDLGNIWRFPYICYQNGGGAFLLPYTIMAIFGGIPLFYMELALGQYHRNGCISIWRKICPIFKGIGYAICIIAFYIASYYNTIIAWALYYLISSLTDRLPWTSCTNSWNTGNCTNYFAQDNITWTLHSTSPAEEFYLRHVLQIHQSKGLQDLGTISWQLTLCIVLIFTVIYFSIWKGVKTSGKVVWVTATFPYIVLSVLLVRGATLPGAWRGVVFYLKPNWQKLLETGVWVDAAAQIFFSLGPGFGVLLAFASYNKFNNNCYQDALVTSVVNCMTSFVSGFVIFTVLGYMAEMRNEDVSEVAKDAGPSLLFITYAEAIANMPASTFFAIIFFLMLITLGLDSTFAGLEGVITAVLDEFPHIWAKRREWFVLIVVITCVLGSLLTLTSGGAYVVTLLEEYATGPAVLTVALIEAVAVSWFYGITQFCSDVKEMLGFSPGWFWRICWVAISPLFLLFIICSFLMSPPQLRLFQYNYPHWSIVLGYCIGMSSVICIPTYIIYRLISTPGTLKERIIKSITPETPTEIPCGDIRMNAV
T1 sequence (P31645 whole entry): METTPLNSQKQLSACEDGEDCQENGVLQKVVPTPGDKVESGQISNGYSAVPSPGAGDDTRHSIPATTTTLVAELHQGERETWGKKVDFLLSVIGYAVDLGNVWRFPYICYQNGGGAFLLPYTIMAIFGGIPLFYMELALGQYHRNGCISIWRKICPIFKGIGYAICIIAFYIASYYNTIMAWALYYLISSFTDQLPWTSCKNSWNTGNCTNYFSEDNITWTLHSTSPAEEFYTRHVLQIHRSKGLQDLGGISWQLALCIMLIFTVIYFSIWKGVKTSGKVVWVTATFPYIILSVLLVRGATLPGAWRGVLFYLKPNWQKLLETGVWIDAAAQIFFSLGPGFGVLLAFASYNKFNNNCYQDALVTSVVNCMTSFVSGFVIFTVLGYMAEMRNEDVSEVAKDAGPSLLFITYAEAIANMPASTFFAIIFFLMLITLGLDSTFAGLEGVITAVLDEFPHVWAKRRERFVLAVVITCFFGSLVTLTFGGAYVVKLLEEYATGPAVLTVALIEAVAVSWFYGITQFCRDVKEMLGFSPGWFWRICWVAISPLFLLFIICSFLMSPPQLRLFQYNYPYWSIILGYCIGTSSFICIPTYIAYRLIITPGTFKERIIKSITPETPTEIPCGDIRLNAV
Sodium-dependent dopamine transporter (Homo sapiens, UniProt Q01959), sequence (Q01959 whole entry): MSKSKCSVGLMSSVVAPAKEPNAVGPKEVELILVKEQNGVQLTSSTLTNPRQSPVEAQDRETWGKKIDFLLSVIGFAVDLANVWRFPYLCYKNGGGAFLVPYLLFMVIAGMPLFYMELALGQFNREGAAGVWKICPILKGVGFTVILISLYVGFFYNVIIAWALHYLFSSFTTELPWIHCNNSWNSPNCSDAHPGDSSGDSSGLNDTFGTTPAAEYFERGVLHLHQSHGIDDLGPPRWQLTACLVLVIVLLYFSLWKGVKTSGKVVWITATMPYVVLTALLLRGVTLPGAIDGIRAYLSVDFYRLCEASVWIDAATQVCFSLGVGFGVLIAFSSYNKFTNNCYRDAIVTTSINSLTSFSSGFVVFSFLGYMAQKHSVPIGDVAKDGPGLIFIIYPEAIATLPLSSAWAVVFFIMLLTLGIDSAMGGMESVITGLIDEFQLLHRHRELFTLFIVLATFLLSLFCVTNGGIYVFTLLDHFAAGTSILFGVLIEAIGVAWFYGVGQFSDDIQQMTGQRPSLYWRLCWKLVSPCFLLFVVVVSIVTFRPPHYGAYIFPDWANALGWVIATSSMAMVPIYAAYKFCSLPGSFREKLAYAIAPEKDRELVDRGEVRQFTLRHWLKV

Row | SMILES | IC50 [1] | Ki [2] | IC50 [3] | Ki [4] | Ki [5] | Ki [6] | Ki [7] | IC50 [8]
1 | Cc1ccc([C@H]2C[C@@H]3CC[C@H]([C@H]2c2ncc(-c4ccc(F)cc4)s2)N3C)cc1 | 12 nM | 1720 nM | 3200 nM | 61 nM | > 2000 nM | 2240 nM | – | –
2 | Cc1ccc([C@H]2C[C@@H]3CC[C@H]([C@H]2c2ncc(-c4ccc([N+](=O)[O-])cc4)s2)N3C)cc1 | 41 nM | 1640 nM | 3170 nM | 140 nM | > 2000 nM | 1690 nM | – | –
3 | CN1[C@H]2CC[C@@H]1[C@@H](c1ncc(-c3ccc([N+](=O)[O-])cc3)s1)[C@@H](c1ccc(Cl)cc1)C2 | 20 nM | 1820 nM | 3600 nM | 6.1 nM | > 2000 nM | 980 nM | – | –
4 | CN1[C@H]2CC[C@@H]1[C@@H](c1ncc(-c3ccccc3)s1)[C@@H](c1ccc(Cl)cc1)C2 | 5.7 nM | 2670 nM | 2710 nM | 18 nM | 8560 nM | > 2000 nM | 1840 nM | 750 nM
5 | CN1[C@H]2CC[C@@H]1[C@@H](c1ncc(-c3ccc(Cl)cc3)s1)[C@@H](c1ccc(Cl)cc1)C2 | 20 nM | 2390 nM | 4400 nM | 28 nM | > 2000 nM | 903 nM | – | –
6 | CN1[C@H]2CC[C@@H]1[C@@H](c1ncc(-c3ccc(Cl)c(Cl)c3)s1)[C@@H](c1ccc(Cl)cc1)C2 | 440 nM | 2710 nM | 5300 nM | 66 nM | > 2000 nM | 380 nM | – | –
7 | COC(=O)[C@H]1[C@@H](c2ccccc2)C[C@@H]2CC[C@H]1N2C [TROPARIL] | 23 nM | – | – | – | 920 nM | – | – | –
8 | Cc1ccc([C@H]2C[C@@H]3CC[C@H]([C@H]2c2ncc(-c4ccc(Cl)c(Cl)c4)s2)N3C)cc1 | 102 nM | 2940 nM | 4400 nM | 105 nM | > 2000 nM | 190 nM | > 6100 nM | 4000 nM
9 | Cc1ccc([C@H]2C[C@@H]3CC[C@H]([C@H]2c2ncc(-c4ccc(Cl)cc4)s2)N3C)cc1 | 22 nM | 1320 nM | 377 nM | 212 nM | > 2000 nM | 1110 nM | – | –
10 | CN1[C@H]2CC[C@@H]1[C@@H](c1ncc(-c3ccc(Br)cc3)s1)[C@@H](c1ccc(Cl)cc1)C2 | – | 5700 nM | 8220 nM | – | > 2000 nM | 840 nM | – | –
11 | COc1ccc(-c2cnc([C@H]3[C@@H](c4ccc(C)cc4)C[C@@H]4CC[C@H]3N4C)s2)cc1OC | 83 nM | 7710 nM | > 10000 nM | 529 nM | > 2000 nM | > 2000 nM | – | –
12 | COc1ccc(-c2cnc([C@H]3[C@@H](c4ccc(Cl)cc4)C[C@@H]4CC[C@H]3N4C)s2)cc1OC | 65 nM | 3590 nM | > 6800 nM | 234 nM | > 2000 nM | 1510 nM | – | –
13 | CN1[C@H]2CC[C@@H]1[C@@H](c1ncc(-c3cccc([N+](=O)[O-])c3)s1)[C@@H](c1ccc(Cl)cc1)C2 | 5 nM | 740 nM | 1610 nM | 7.7 nM | > 2000 nM | 301 nM | – | –
14 | CN1[C@H]2CC[C@@H]1[C@@H](c1ncc(-c3cccc(Br)c3)s1)[C@@H](c1ccc(Cl)cc1)C2 | 18 nM | 1500 nM | 4000 nM | 39 nM | > 2000 nM | 280 nM | – | –
15 | COc1ccc(-c2cnc([C@H]3[C@@H](c4ccc(Cl)cc4)C[C@@H]4CC[C@H]3N4C)s2)cc1 | 14 nM | 5200 nM | 6700 nM | 8.6 nM | > 2000 nM | 800 nM | – | –
16 | CN1[C@H]2CC[C@@H]1[C@@H](c1ncc(-c3ccc(F)cc3)s1)[C@@H](c1ccc(Cl)cc1)C2 | 6 nM | 653 nM | 1010 nM | 12 nM | > 2000 nM | 371 nM | – | –
17 | Cc1ccc([C@H]2C[C@@H]3CC[C@H]([C@H]2c2ncc(-c4cccc(Br)c4)s2)N3C)cc1 | 10 nM | 870 nM | 3860 nM | 12 nM | > 2000 nM | 312 nM | – | –
18 | COc1ccc(-c2cnc([C@H]3[C@@H](c4ccc(C)cc4)C[C@@H]4CC[C@H]3N4C)s2)cc1 | 15 nM | 3670 nM | 6800 nM | 53 nM | > 2000 nM | > 2000 nM | 3630 nM | 1810 nM
19 | Cc1ccc([C@H]2C[C@@H]3CC[C@H]([C@H]2c2ncc(-c4cccc([N+](=O)[O-])c4)s2)N3C)cc1 | 4 nM | 580 nM | 2380 nM | 14 nM | > 2000 nM | 10000 nM | – | –
20 | Cc1ccc([C@H]2C[C@@H]3CC[C@H]([C@H]2c2ncc(-c4ccc(Br)cc4)s2)N3C)cc1 | – | 1870 nM | 1840 nM | 130 nM | – | – | – | –
